Compound activity deposited in PubChem BioAssay by Johns Hopkins Ion Channel Center.
Rows were chosen to be rich in hits. Some 3.7% of all compounds tested hit in one or more screens of this group.
KCNQ1 pot = potentiators or activators of human KCNQ1 potassium channel; P51787; CHO-K1 KCNQ1, thallium flux FluxOR fluorescence; stronger effect = higher value; B-score at 10 µM; 0.35% of 310,000 active; AID 2648;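 active = fluorescence ratio B-score, a plate-corrected score, at least three library SD, with initial intensity B-score within 5 SD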
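System: CHO-K1 cells stably expressing KCNQ1 / Medium: assay buffer for compound exposure, DMSO matched across wells / Reagent: thallium- and potassium-containing depolarizing buffer / Compound: one concentration, matched DMSO / Incubation: 20 min compound pretreatment at room temperature / Measured by: kinetic FluxOR fluorescence, 10 s baseline plus 110 s post-stimulus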
KCNQ1 block = blocks the human KCNQ1 potassium channel; P51787; CHO-K1 KCNQ1, FluxOR thallium flux fluorescence; stronger effect = higher value; B-score at 10 µM; 1.3% of 310,000 active; AID 2642;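 active = compounds whose thallium flux B-score, printed positive for inhibition, exceeds three library SD while starting fluorescence stays within three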;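 note: channel opened by potassium depolarization with thallium stimulus after 20 min compound exposure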
Kir21 inh = Kir2.1 (mouse) channel inhibition | HEK293-Kir2.1, FluxOR thallium flux fluorescence; stronger effect = lower value | AID 1672 | 0.85% of 310,000 active | B-score at 10 µM;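 active = fluorescence ratio B-score at or below minus 3 SD of library scores, with starting-brightness B-score within 2 SD, cut at about -4.2 in these data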;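 note: channel flux triggered by added potassium and thallium sulfate stimulus; B-score of peak minus minimum fluorescence over baseline after thallium stimulus; more negative B-score means stronger Kir2.1 block with less thallium influx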
KCNK3 block = human KCNK3 channel inhibition, primary screen; CHO-KCNK3 thallium flux, FluxOR fluorescence; stronger effect = lower value; B-score at 10 µM; O14649; 0.84% of 340,000 active; AID 602410;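 active = B-score under library mean minus 4 SD, starting fluorescence ratio at most library mean plus 5 SD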;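 note: more negative B-score means stronger inhibition of thallium flux through KCNK3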
Target sequence (O14649 whole entry, looked up): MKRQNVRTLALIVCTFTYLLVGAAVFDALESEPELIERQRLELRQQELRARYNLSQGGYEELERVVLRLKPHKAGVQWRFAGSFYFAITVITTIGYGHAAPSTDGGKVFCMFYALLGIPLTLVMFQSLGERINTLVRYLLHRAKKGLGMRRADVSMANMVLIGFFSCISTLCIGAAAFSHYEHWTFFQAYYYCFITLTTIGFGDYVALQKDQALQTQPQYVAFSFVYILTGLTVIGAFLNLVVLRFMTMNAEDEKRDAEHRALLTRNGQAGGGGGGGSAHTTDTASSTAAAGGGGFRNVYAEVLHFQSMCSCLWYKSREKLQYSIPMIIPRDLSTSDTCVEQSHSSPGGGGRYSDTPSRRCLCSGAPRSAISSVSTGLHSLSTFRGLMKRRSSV
hERG rescue = hERG (human) protection from proarrhythmic block; Q12809; CHO-hERG, FluxOR thallium flux, dofetilide IC70 present; activation (rescue from dofetilide block), less the hit threshold, % at 10 µM; 0.51% of 310,000 active; AID 1511;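 active = activation above the mean of controls blocked by dofetilide plus 5 SD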;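 note: thallium influx through hERG after potassium depolarization seen as dye fluorescence rise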
KCNK9 inh = inhibitors of human KCNK9 two-pore domain potassium channel; Q9NPC2; HEK293 KCNK9, FluxOR thallium flux fluorescence; stronger effect = lower value; B-score at 10 µM; 1.2% of 310,000 active; AID 488922;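 active = ratio B-score over 3 SD below the library mean, with starting fluorescence within 5 SD of its mean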;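 note: negative B-score means less thallium flux so channel inhibition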
Large screens that a line does not name were inactive.

Cn1c(SCC(=O)Nc2ccc(C(N)=O)cc2)nnc1-c1cccs1	none
Cc1ccc(C)c(NC(=S)NNC(=O)c2csc3c2CCCC3)c1	KCNQ1 pot 11
O=c1[nH]cc(S(=O)(=O)N2CCN(c3cccc(C(F)(F)F)c3)CC2)c(=O)[nH]1	none
O=C(O)Cc1ccc(NC(=O)C2CC=CCC2C(=O)O)cc1 (configuration not stated)	hERG rescue 8.7 (no result: KCNK3 block)
COc1ccc(C(=O)/C=C/C(=O)N(CC(=O)NC2CCCCC2)CC2CCCO2)c(O)c1 (configuration not stated)	Kir21 inh -5.3
Cc1cc(C)c(C)c(S(=O)(=O)NCCN2CCOCC2)c1C	none
Cc1noc(C)c1COC(=O)c1ccccc1Oc1ccccc1	Kir21 inh -5.07
O=S(=O)(Nc1cc(S(=O)(=O)N2CCOCC2)ccc1Cl)c1ccccc1	none (no result: KCNQ1 pot, KCNQ1 block, Kir21 inh, hERG rescue, KCNK9 inh)
CC(C)CN(C(=O)c1cc2ccccc2o1)c1c(N)n(CC(C)C)c(=O)[nH]c1=O	none
COc1ccccc1OCc1ccc(C(=O)n2nc(C)c(Cl)c2C)o1	KCNK9 inh -7.85
CC12CCC(C(=O)N(CSC(=S)N/N=C\c3ccccc3)C1=O)C2(C)C (configuration not stated)	KCNQ1 pot 15
Cc1ccc(-n2cc(C(=O)c3cc(Cl)ccc3O)cc(C#N)c2=O)cc1	none
CC#CC[N+](C)(C)CCCCCCCCCCCC	KCNQ1 block 6, Kir21 inh -5.04
COc1ccc(/C=N/NC(=O)C(=O)/C=C2\NC3(CCCC3)Cc3ccccc32)cc1	KCNK9 inh -6.62
O=S(=O)(c1cc(O)ccc1O)c1cccc2c(S(=O)(=O)c3cc(O)ccc3O)cccc12	none
O=C(O)c1ccc(S(=O)(=O)N2CCc3ccccc3C2)cc1	none
Cc1ccc(N2CC(C(=O)Nc3nc4ccc(S(C)(=O)=O)cc4s3)CC2=O)cc1 (configuration not stated)	none
CCOC(=O)c1ccccc1NC(=O)CSc1nc2ccccc2c(=O)n1CCCN1CCOCC1	KCNK3 block -11 (no result: KCNQ1 pot, KCNQ1 block, Kir21 inh, hERG rescue, KCNK9 inh)
O=C(Nc1ccccc1N1CCN(C(=O)c2ccc(Cl)cc2)CC1)c1ccc([N+](=O)[O-])o1	KCNK3 block -11
N#C/C(=C/c1ccc(N2CCOCC2)o1)C(=O)NC1CCCCC1	KCNQ1 block 7
CC(=O)c1ccc(OC(C)C(=O)OCC(=O)NCCc2ccccc2)cc1 (configuration not stated)	none (no result: KCNQ1 pot, KCNQ1 block, Kir21 inh, hERG rescue, KCNK9 inh)
CCN1/C(=C\C=C(C(C)=O)C(C)=O)Sc2ccccc21	KCNQ1 block 8
O=C(Nc1cccc(NC(=O)c2ccco2)c1)c1ccccc1	KCNK9 inh -7.6
C[C@H](CO)N1C[C@H](C)[C@@H](CN(C)S(=O)(=O)c2cccs2)Oc2ccc(NC(=O)Cn3cnnn3)cc2C1=O	none (no result: KCNQ1 pot, KCNQ1 block, Kir21 inh, hERG rescue, KCNK9 inh)
COc1ccc(N2CCN(C(=O)CSc3ccc([N+](=O)[O-])cc3)CC2)cc1	KCNQ1 block 8
O=C(COC(=O)C1CC(=O)N(CCc2ccccc2)C1)c1ccc[nH]1 (configuration not stated)	none (no result: KCNQ1 pot, KCNQ1 block, Kir21 inh, hERG rescue, KCNK9 inh)
COc1ccc(NC(=O)CN2C(=O)C(C)SC(C)C2=O)c(OC)c1 (configuration not stated)	none
CN1CCN(CC(O)COc2ccc(Cl)cc2)CC1 (configuration not stated)	none
Cc1noc(C)c1NC(=O)Nc1cccc2c1O[C@@H](CN(C)C(=O)Nc1ccc3c(c1)OCO3)[C@@H](C)CN([C@H](C)CO)C2=O	none (no result: KCNQ1 pot, KCNQ1 block, Kir21 inh, hERG rescue, KCNK9 inh)
CC[n+]1ccc(/C=C/c2c[nH]c3ccccc23)cc1	KCNQ1 block 10
CCN(CC)c1nc(N)c2c(N)nc3c(c2c1C#N)CC(c1ccccc1)O3 (configuration not stated)	none
CC(C)(C)c1cnnn1-c1ccc(C(=O)CCl)cc1	Kir21 inh -6.5
CCN(C(=O)Cn1c(=O)oc2ccccc21)c1ccc(C)c(C)c1	none
COc1cccc(CN(CC(=O)NC2CCCC2)C(=O)Cn2nnc(-c3cccs3)n2)c1	hERG rescue 32
CCOC(=O)c1c(N2C(=O)Nc3ccccc3N2O)n[nH]c1-c1cccc(Cl)c1	KCNQ1 pot 36, hERG rescue 11
Cc1cc(C=O)c2c(c1)C=CC1(Oc3ccccc3C(=O)N1C)O2 (configuration not stated)	hERG rescue 21 (no result: KCNK3 block)
Cc1ccc(S(=O)(=O)N2CCN(C(=O)COC(=O)c3ccc(Br)o3)CC2)c(C)c1	none
CCCCC(=O)Nc1ccc(NC(=S)NC(=O)c2ccco2)cc1OC	none
Cc1ccc(CNC(=O)c2cn(C3CCCC3)c(=O)c3c2c2ccccc2n3C)o1	KCNK9 inh -6.7 (no result: KCNK3 block)
O=C(Nc1cccc(C(F)(F)F)c1)C12CC3CC(CC(C3)C1)C2	hERG rescue 5.0
